According to ChEMBL document CHEMBL4808197, “Synthesis, docking, machine learning and antiproliferative activity of the 6-ferrocene/heterocycle-2-aminopyrimidine and 5-ferrocene-1H-Pyrazole derivatives obtained by microwave-assisted Atwal reaction as potential anticancer agents” (Bioorg Med Chem Lett, 2021):

Legend:
Type in all cases: functional, cell-based
[1] = system: PC-3; experiment: Antiproliferative activity against human PC-3 cells assessed as inhibition of cell proliferation measured by MTT assay
In short: (§1)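 Tumour cell panel: HCT116 (colorectal carcinoma), PC3 (prostate adenocarcinoma), HL60 (acute promyelocytic leukaemia), SNB19 (astrocytoma). Antiproliferative effect reported as half-maximal inhibitory concentration (IC50, µM) for each line.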

[2] = system: HL-60; experiment: Antiproliferative activity against human HL-60 cells assessed as inhibition of cell proliferation measured by MTT assay; in short: as §1
[3] = system: HCT-116; experiment: Antiproliferative activity against human HCT-116 cells assessed as inhibition of cell proliferation measured by MTT assay; in short: as §1
[4] = system: SNB-19; experiment: Antiproliferative activity against human SNB-19 cells assessed as inhibition of cell proliferation measured by MTT assay; in short: as §1
[5] = system: HeLa; experiment: Cytotoxicity against human HeLa cells assessed as inhibition of cell viability
[6] = system: B16-F10; experiment: Antiproliferative activity against mouse B16-F10 cells assessed as inhibition of cell proliferation
[7] = system: A549; experiment: Antiproliferative activity against human A549 cells assessed as inhibition of cell proliferation

SMILES	IC50 [1] [µM]	IC50 [2] [µM]	IC50 [3] [µM]	IC50 [4] [µM]	IC50 [5] [µM]	IC50 [6] [µM]	IC50 [7] [µM]
Nc1nc(-c2ccccc2)cc(-c2cnn(-c3ccccc3)n2)n1	142	66.5	120	> 200	–	–	–
Nc1ccc(-c2cc(-c3cnn(-c4ccccc4)n3)nc(N)n2)cc1	58.2	68.2	95.3	106	–	–	–
Nc1nc(-c2ccccc2)cc(-c2cccs2)n1	33.6	70.3	57	85.1	–	–	–
Nc1nc(-c2ccccc2)cc(-c2ccc[nH]2)n1	81.5	29.3	55.5	174	–	–	–
Nc1nc(-c2ccccc2)cc(-c2cn(-c3ccccc3)nc2-c2ccc([N+](=O)[O-])cc2)n1	–	–	–	–	5.47	–	–
Nc1nc(-c2ccc([N+](=O)[O-])cc2)cc(-c2cnn(-c3ccccc3)n2)n1	> 200	> 200	133	132	–	–	–
Cc1ccc(-c2cc(C(F)(F)F)nn2-c2ccc(S(N)(=O)=O)cc2)cc1 [CELECOXIB]	–	–	–	–	–	16.2	16.3
